Laboratory results reported in paper PMC9534497 (Science Advances, 2022).
Where a chain is given by its changes, count along the chain named. Numbers in names are those of the source.

Tests used:
E. coli CM742 (dnaA46ts) = assay: Flow cytometry, total DNA content per cell; format: cell-based; conditions: 30°C, 0.2% arabinose, rifampicin and cephalexin 2.5 hours
How it was run: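 Host is dnaA46ts E. coli transformed with pBAD-derived plasmids carrying wild-type or mutant dnaA under an arabinose promoter. Overnight LB cultures with antibiotics were diluted to OD600 ~0.005 and grown 45 min. Each culture was split: one half got 0.2% arabinose, the other 0.2% glucose. At 30°C to OD600 0.15, then rifampicin (150 μg/ml) plus cephalexin (10 μg/ml) for 2.5 h; DNA content measured by flow cytometry.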

[1] = ThermoFluor assay, melting point of DnaA proteins; format: physicochemical, E. coli
E. coli MG1655 = assay: Growth of wild-type host on overexpression of DnaA; format: cell-based; conditions: 30°C, WT host
E. coli EH3827 = assay: In vivo replication assay, poriC transformation of ∆dnaA cells; format: cell-based; conditions: 0.1 or 0.2% arabinose, versus DnaA WT
[2] = Stability of ATP binding of DnaA at 4°, 30° or 42°C, filter retention assay; set-up: species or system E. coli
How it was run: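 Purified DnaA (1.9 μM) was loaded with 1 μM [α-32P]ATP in PP-60 buffer for 15 min at 4°C, then held at 4°, 30° or 42°C. Aliquots were withdrawn at timed intervals. Bound nucleotide was measured by retention on nitrocellulose filters and scintillation counting.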

[3] = DTSSP cross-linking for higher-oligomer forms of DnaA; format: biochemical, E. coli; conditions: ATP form treated with DTSSP
[4] = test system: E. coli CM742 (dnaA46ts) carrying pRD (seqA); assay: Growth of dnaA46ts cells with SeqA-expressing plasmid pRD; format: cell-based; conditions: 30°C, IPTG 50 μM (SeqA expressed), no arabinose, 0.2% arabinose or 0.2% glucose
How it was run: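 Cells carrying the IPTG-inducible seqA plasmid were made competent on LB-agar with tetracycline and 50 μM IPTG. They were transformed with pBAD-based dnaA plasmids and selected at 30°C on tetracycline (12.5 μg/ml) plus ampicillin (100 μg/ml). Single colonies were grown in LB to OD600 ~0.1. Equal OD units were replica-plated with no sugar, 0.2% arabinose or 0.2% glucose.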

[5] = test system: E. coli EH3287 (∆dnaA/pgsA^+); assay: Subcellular fractionation and immunoblotting of DnaA; format: cell-based; conditions: 0.2% arabinose for 90 min
How it was run: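 ΔdnaA/pgsA+ cells carrying arabinose-inducible dnaA alleles were grown to OD600 ~0.1, then induced with 0.2% arabinose for 90 min. Lysis used lysozyme (300 μg/ml) plus three freeze-thaw cycles. Cytosol and membranes were separated at 44,000 rpm for 30 min. Membranes were solubilized in octyl-thio-glucoside or CHAPS, recentrifuged and dialysed overnight. Protein levels are relative to wild type, averaged over three biological replicates.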

[6] = ThermoFluor assay with SUVs composed of DOPG; format: physicochemical, E. coli; conditions: ATP-bound form
How it was run: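 DnaA (10 μM) was pre-incubated with 5 mM ATP on ice for 15 min, then mixed with DOPG small unilamellar vesicles at the stated concentrations. SYPRO Orange (50× dilution) was added to 50 μl final volume. Fluorescence was recorded from 25° to 95°C at 1 min/°. Tm and −dF/dT came from a variable-slope sigmoidal fit.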

[7] = 37°C, at least 60 min, not challenged with acidic phospholipids; cited from earlier work
[8] = protein 5 μM with ATP 5 mM (Fig. 2)
[9] = 4° and 30°C, with reduced affinity
[10] = ATP-bound form, protein 10 μM, ATP 5 mM, no SUVs (Fig. 7C)

B1: DnaA(D118Q): DnaA mutant, Asp^118 in the linker domain substituted with Gln (protein)
chain: MSLSLWQQCLARLQDELPATEFSMWIRPLQAELSDNTLALYAPNRFVLDWVRDKYLNNINGLLTSFCGADAPQLRFEVGTKPVTQTPQAAVTSNVAAPAQVAQTQPQRAAPSTRSGWQNVPAPAEPTYRSNVNVKHTFDNFVEGKSNQLARAAARQVADNPGGAYNPLFLYGGTGLGKTHLLHAVGNGIMARKPNAKVVYMHSERFVQDMVKALQNNAIEEFKRYYRSVDALLIDDIQFFANKERSQEEFFHTFNALLEGNQQIILTSDRYPKEINGVEDRLKSRFGWGLTVAIEPPELETRVAILMKKADENDIRLPGEVAFFIAKRLRSNVRELEGALNRVIANANFTGRAITIDFVREALRDLLALQEKLVTIDNIQKTVAEYYKIKVADLLSKRRSRSVARPRQMAMALAKELTNHSLPEIGDAFGGRDHTTVLHACRKIEQLREESHDIKEDFSNLIRTLSS
modifications: left off: His10, N-terminal, state not stated
overreplication / DNA content per cell upon induction of DnaA (E. coli CM742 (dnaA46ts)): more extensive
melting point [1, 8]: 49 °C
growth of the host on induced expression (E. coli MG1655): no growth defect
reduction in the number of transformants (E. coli EH3827): at least 50 fold
retention of bound ATP [2, 9]: maintained its ATP form
formation of higher-order oligomer assemblies [3]: higher-order oligomer assemblies were not formed
growth on LB-agar plates [4]: showed growth at 30 °C
DnaA in OTG-solubilized membrane fraction (immunoblotting) [5]: abundant accumulation in the membrane

B2: DnaA(L366K): DnaA with substitution L366K in the AAA+ membrane-binding region (protein, UniProt P03004 1-467, looked up, variant L366K)
Chromosomal replication …: B1 chain with Q118D, L366K
melting point [1, 10]: 54 °C
melting point (peak) ([6]; 25 μM DOPG SUVs (Fig. 7D)): 50 °C
melting point (peak) ([6]; 100 μM DOPG SUVs (Fig. 7E)): did not shift further
DnaA in OTG-solubilized membrane fraction (immunoblotting) [5]: retained in the OTG-solubilized membrane fractions

B3: DnaA(A184V): control DnaA mutant defective in ATP binding, changed residue within nucleotide-binding pocket of domain III (protein, UniProt P03004 1-467, looked up, variant A184V)
Chromosomal replication …: B1 chain with Q118D, A184V
overreplication / DNA content per cell upon induction of DnaA (E. coli CM742 (dnaA46ts)): more extensive
melting point [1, 8]: 49 °C
reduction in the number of transformants (E. coli EH3827): at least 50 fold
retention of bound ATP [2, 9]: maintained its ATP form
growth on LB-agar plates [4]: showed growth at 30 °C

B4: mutant DnaA protein where Asp^118 is substituted with Gly: DnaA mutant, Asp^118 substituted with Gly (protein, UniProt P03004 1-467, looked up, variant D118G)
Chromosomal replication …: B1 chain with Q118G
melting point [1, 8]: 55 °C

B5: Apo-DnaA: DnaA protein without bound nucleotide, ground or inactive state (protein, UniProt P03004 1-467, looked up)
Chromosomal replication …: B1 chain with Q118D
modifications: nucleotide-free
melting point ([1]; Apo form, no ATP): 44 °C

B6: DnaA(WT): wild-type E. coli chromosomal replication initiator protein DnaA, purified 10× histidine-tagged (protein)
chain: B1 chain with Q118D
modifications: left off: His10, N-terminal, state not stated
melting point [1, 10]: approximately 57 °C
melting point [1, 8]: 57 °C
ATP-DnaA complex remaining intact [7]: > 90%
retention of bound ATP ([2]; 4°, 30° and 42°C, up to 60 min): retained ATP at different temperatures comparably
melting point (peak) ([6]; 100 μM DOPG SUVs (Fig. 7E)): 44 °C
DnaA in OTG-solubilized membrane fraction (immunoblotting) [5]: retained in the OTG-solubilized membrane fractions

B7: DnaA(D118A) (protein, UniProt P03004 1-467, looked up, variant D118A)
Chromosomal replication …: B1 chain with Q118A
melting point [1, 8]: no shift
retention of bound ATP ([2]; 4°, 30° and 42°C, up to 60 min): retained ATP at different temperatures comparably
